What is called IC50 is the concentration that gives 50% inhibition.

This is an account of results in ChEMBL document CHEMBL5108039, “Piperazine tethered bergenin heterocyclic hybrids: design, synthesis, anticancer activity, and molecular docking studies” (RSC Med Chem, 2022).

Series [1] has as its system HCT-15. As to the kind of experiment: Cytotoxicity against human HCT-15 cells assessed as cell growth inhibition. The series is classed as functional, cell-based. An outline of the steps:
(§1)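 Compounds were dissolved in sterile DMSO as 10 mg ml−1 stocks and tested for in vitro growth inhibition of human cancer cell lines. Doxorubicin was the standard drug and DMSO (0.01%) the vehicle control. IC50 values are reported as means.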

Series [2] has as its system CAL-27. Description: Cytotoxicity against human CAL-27 cells assessed as cell growth inhibition. Type of series: functional, cell-based. In outline:
as §1

Series [3] relates to SCC-9. Description: Cytotoxicity against human SCC-9 cells assessed as cell growth inhibition. Type of series: functional, cell-based. In outline:
as §1

Series [4] has as its system A549. As to the kind of experiment: Cytotoxicity against human A549 cells assessed as cell growth inhibition. The series is classed as functional, cell-based. An outline of the steps: (§2)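 Compounds were dissolved in sterile DMSO as 10 mg ml−1 stocks and tested in vitro for cytotoxicity in a cell-line panel, with DMSO (0.01%) as vehicle control and doxorubicin as standard. Mean IC50 values were reported, and the normal lung epithelial cells were tested up to 100 μM.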

Series [5] deals with MCF7. As to the kind of experiment: Cytotoxicity against human MCF7 cells assessed as cell growth inhibition. Type of series: functional, cell-based. An outline of the steps: as §1
The nature of series [6]: Cytotoxicity against human BEAS-2B cells assessed as cell growth inhibition. The series is classed as toxicity, cell-based. In outline:
as §2

Consider `COc1c(O)c(CN2CCN(CC(=O)Nc3nc4c(C)cccc4s3)CC2)c2c(c1O)C1O[C@H](CO)[C@@H](O)[C@H](O)C1OC2=O` (stereo partly specified), for which the concentration for half-maximal inhibition (IC50) in series [1] was more than 100 µM; in series [2], 81.2 µM; in series [3], more than 100 µM; in series [4], more than 100 µM; in series [5], more than 100 µM; in series [6], more than 100 µM.

With `COc1c(O)c(CN2CCN(S(=O)(=O)c3ccc(F)c(F)c3F)CC2)c2c(c1O)C1O[C@H](CO)[C@@H](O)[C@H](O)C1OC2=O` (stereo partly specified), the concentration for half-maximal inhibition (IC50) in series [1], in series [2], in series [3], in series [4], in series [5] and in series [6] was more than 100 µM throughout.

With `COc1c(O)c(CN2CCN(S(=O)(=O)c3ccc(F)c(Cl)c3)CC2)c2c(c1O)C1O[C@H](CO)[C@@H](O)[C@H](O)C1OC2=O` (stereo partly specified), the half-maximal inhibitory concentration (IC50) in series [1] was more than 100 µM; in series [2] it was 92.9 µM; in series [3], more than 100 µM; in series [4] it was more than 100 µM; in series [5] it was more than 100 µM; in series [6], more than 100 µM.

In the case of `COc1c(O)c(CN2CCN(CC(=O)Nc3nc4ccc(Cl)cc4s3)CC2)c2c(c1O)C1O[C@H](CO)[C@@H](O)[C@H](O)C1OC2=O` (stereo partly specified), the IC50 in series [1] is 97.6 µM; in series [2], more than 100 µM; in series [3], 32.6 µM; in series [4], 65.6 µM; in series [5] it was 64.1 µM; in series [6], 44.2 µM.

Turning to `COc1c(O)c(CN2CCN(CC(=O)Nc3nc4ccc(F)cc4s3)CC2)c2c(c1O)C1O[C@H](CO)[C@@H](O)[C@H](O)C1OC2=O` (stereo partly specified), the IC50 in series [1] is more than 100 µM; in series [2], 53 µM; in series [3], more than 100 µM; in series [4], more than 100 µM; in series [5], more than 100 µM; in series [6], more than 100 µM.

`CCOc1ccc2nc(NC(=O)CN3CCN(Cc4c(O)c(OC)c(O)c5c4C(=O)OC4C5O[C@H](CO)[C@@H](O)[C@@H]4O)CC3)sc2c1` (stereo partly specified): the half-inhibitory concentration (IC50) in series [1] was more than 100 µM; in series [2] it was 83.7 µM; in series [3], more than 100 µM; in series [4], more than 100 µM; in series [5] it was more than 100 µM; in series [6], more than 100 µM.

In the case of `COc1c(O)c(CN2CCN(CC(=O)Nc3nc4ccc([N+](=O)[O-])cc4s3)CC2)c2c(c1O)C1O[C@H](CO)[C@@H](O)[C@H](O)C1OC2=O` (stereo partly specified), the IC50 in series [1] is 85.9 µM; in series [2] it was 30.5 µM; in series [3], 37.6 µM; in series [4] it was more than 100 µM; in series [5], more than 100 µM; in series [6], 58.6 µM.

Regarding `COc1c(O)c(CN2CCN(S(=O)(=O)c3cccc4ccccc34)CC2)c2c(c1O)C1O[C@H](CO)[C@@H](O)[C@H](O)C1OC2=O` (stereo partly specified), the IC50 in series [1] was more than 100 µM; in series [2], 74 µM; in series [3], more than 100 µM; in series [4], more than 100 µM; in series [5], more than 100 µM; in series [6], more than 100 µM.

As for `COc1c(O)c(CN2CCN(S(=O)(=O)c3ccc(F)cc3Cl)CC2)c2c(c1O)C1O[C@H](CO)[C@@H](O)[C@H](O)C1OC2=O` (stereo partly specified), the concentration for half-maximal inhibition (IC50) in series [1], in series [2], in series [3], in series [4], in series [5] and in series [6] was more than 100 µM throughout.

As for `COc1c(O)cc2c(c1O)C1O[C@H](CO)[C@@H](O)[C@H](O)C1OC2=O` (stereo partly specified), the IC50 in series [1], in series [2], in series [3], in series [4], in series [5] and in series [6] was more than 100 µM throughout.

Take `COc1ccc(S(=O)(=O)N2CCN(Cc3c(O)c(OC)c(O)c4c3C(=O)OC3C4O[C@H](CO)[C@@H](O)[C@@H]3O)CC2)cc1` (stereo partly specified): the IC50 in series [1], in series [2], in series [3], in series [4], in series [5] and in series [6] was more than 100 µM in each case.
